ChEMBL document CHEMBL3608299, “Identification of N-acylhydrazone derivatives as novel lactate dehydrogenase A inhibitors” (Eur J Med Chem, 2015)
The source made the active and inactive calls. The rule behind the calls is not given here.

Legend:
[1] = molecular target: T1, L-lactate dehydrogenase A chain (Homo sapiens, UniProt P00338); test: Inhibition of lactate dehydrogenase-A in human Raji cells assessed as reduction of intracellular lactate level after 3 hrs; format: cell-based
In short: (§1)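 Raji Burkitt's lymphoma cells (MYC-overexpressing) were used for lactic acid production and cell proliferation. All points were run in triplicate and reported as mean ± standard deviation.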

[2] = molecular target: T1, L-lactate dehydrogenase A chain; test: Inhibition of human liver purified lactate dehydrogenase-A using pyruvate as substrate assessed as NADH oxidation for 3 mins by fluorimetric method
In short: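 Purified human LDH-A was run in a fluorimetric assay. Values were obtained from triplicate points and given as mean ± standard deviation.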

Raji [3] = test: Antiproliferative activity against human Raji cells after 24 hrs by Trypan blue exclusion method; format: functional, cell-based; in short: as §1
[4] = molecular target: T1, L-lactate dehydrogenase A chain; test: Inhibition of lactate dehydrogenase-A in human Raji cells assessed as reduction of intracellular lactate level at 40 uM after 3 hrs; format: cell-based
Raji [5] = test: Potentiation of daunomycin-induced cytotoxicity against human Raji cells assessed as combination index at 40 uM after 24 hrs by Trypan blue exclusion method relative to control; format: functional
In short: (§2)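 Each chemotherapeutic agent was first titrated on Raji cells to its lowest dose giving a statistically significant viability effect at 24 h. That dose was then combined with a fixed concentration of the test agent, and a combination index was calculated, where 0.8–1.2 indicates additivity. Experiments were repeated twice.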

[6] = Cytotoxicity against lymphocytes (unknown origin) assessed as cell viability at 200 uM after 24 hrs by Trypan blue exclusion method; format: cell-based; conditions: lymphocyte
In short: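 Viability of normal lymphocytes after treatment was compared with Raji cultures across a concentration range up to 200. Significance was assessed by ANOVA.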

Raji [7] = test: Antiproliferative activity against human Raji cells at 40 uM after 24 hrs by Trypan blue exclusion method; format: functional
[8] = molecular target: T1, L-lactate dehydrogenase A chain; test: Inhibition of human liver purified lactate dehydrogenase-A using NADH as substrate assessed as disappearance of NADH fluorescence
In short: (§3)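 Purified human LDH-A enzymatic assays were run. Inhibition constants (Ki) were calculated separately versus pyruvate and versus NADH as the varied substrate.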

[9] = molecular target: T1, L-lactate dehydrogenase A chain; test: Inhibition of lactate dehydrogenase-A in human Raji cells assessed as NADH level per 10^6 cells at 40 uM after 18 hrs (reference value: 24 pmol); format: cell-based
In short: (§4)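 Intracellular NAD+ and NADH were measured in Raji cells after 18 h exposure to assess the redox balance. The shift was evaluated against untreated cells with statistical testing.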

Raji [10] = test: Potentiation of sunitinib-induced cytotoxicity against human Raji cells assessed as combination index at 40 uM after 24 hrs by Trypan blue exclusion method relative to control; format: functional; in short: as §2
[11] = molecular target: T1, L-lactate dehydrogenase A chain; test: Inhibition of human liver purified lactate dehydrogenase-A using pyruvate as substrate assessed as disappearance of NADH fluorescence; in short: as §3
Raji [12] = test: Potentiation of etoposide-induced cytotoxicity against human Raji cells assessed as combination index at 40 uM after 24 hrs by Trypan blue exclusion method relative to control; format: functional; in short: as §2
Raji [13] = test: Potentiation of cisplatin-induced cytotoxicity against human Raji cells assessed as combination index at 40 uM after 24 hrs by Trypan blue exclusion method relative to control; format: functional; in short: as §2
[14] = molecular target: T1, L-lactate dehydrogenase A chain; test: Inhibition of lactate dehydrogenase-A in human Raji cells assessed as NAD level per 10^6 cells at 40 uM after 18 hrs (reference value: 365 pmol); format: cell-based; in short: as §4
Raji [15] = test: Induction of apoptosis in human Raji cells assessed as increase of BAX protein expression at 40 uM after 18 hrs by Western blotting relative to control; format: functional
In short: (§5)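 After 18 h exposure, Raji cell lysates were analysed by Western blot for the mitochondrial apoptosis regulators BAX and BCL2. The fold change was expressed versus untreated control.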

Raji [16] = test: Cell cycle arrest in human Raji cells assessed as accumulation at S phase at 40 uM after 18 hrs using propidium iodide staining by flow cytometry; format: functional, cell-based; conditions: in the assay text read “accumulation at G2/M phase” for “accumulation at S phase”
In short: (§6)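 Raji cells were exposed for 18 h, then stained with propidium iodide. Cell cycle phase distribution (S, G2/M fractions) was measured by flow cytometry and tested for statistical significance against untreated cells.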

Raji [17] = test: Cell cycle arrest in human Raji cells assessed as accumulation at G2/M phase at 40 uM after 18 hrs using propidium iodide staining by flow cytometry; format: functional, cell-based; in short: as §6
[18] = molecular target: T1, L-lactate dehydrogenase A chain; test: Inhibition of lactate dehydrogenase-A in human Raji cells assessed as reduction of NAD+ regeneration at 40 uM; format: cell-based; in short: as §4
Raji [19] = test: Induction of apoptosis in human Raji cells assessed as increase of BCL2 protein expression at 40 uM after 18 hrs by Western blotting; format: functional, cell-based; in short: as §5

IC50 [1] [µM]	IC50 [2] [µM]	IC50 (Raji [3]) [µM]	SMILES	other results
> 200	37	–	N#CCC(=O)N/N=C/c1ccc(-c2ccc(C(=O)O)cc2)o1	–
> 200	46	> 200	O=C(O)c1cccc(-c2ccc(/C=N/NC(=O)c3cccc(CO)c3)o2)c1	–
134	125	100	COc1cc(C(=O)N/N=C/c2ccc(-c3ccc(C(=O)O)cc3)o2)cc(OC)c1OC	–
> 200	41	45	O=C(O)c1cccc(-c2ccc(/C=N/NC(=O)c3ccc4[nH]ncc4c3)o2)c1	–
100	38	115	O=C(O)c1cccc(-c2ccc(/C=N/NC(=O)c3ccc4[nH]ccc4c3)o2)c1	–
115	48	64	N#CCC(=O)N/N=C/c1ccc(-c2cccc(C(=O)O)c2)o1	–
52	32	48	COc1cc(C(=O)N/N=C/c2cc(-c3cccc(C(=O)O)c3)co2)cc(OC)c1OC	–
–	> 200	–	COc1cc(C(=O)N/N=C/c2cccc(-c3cccc(C(=O)O)c3)n2)cc(OC)c1OC	–
> 200	43	> 200	O=C(O)c1cccc(-c2ccc(/C=N/NC(=O)c3cccnc3)o2)c1	–
42	37	38	COc1cc(C(=O)N/N=C/c2ccc(-c3cccc(C(=O)O)c3)o2)cc(OC)c1OC	inhibition [4]: 50%; CI (Raji [5]): 0.88; Activity [6]: Non-toxic; inhibition at 40 µM (Raji [7]): 50%; Ki [8]: 47 µM; Activity [9]: 26 pmol; CI (Raji [10]): 1.08; Ki [11]: 39 µM; CI (Raji [12]): 0.86; CI (Raji [13]): 1; Activity [14]: 351 pmol; fold change (FC) (Raji [15]): 6.7; Activity (Raji [16]): Active; Activity (Raji [17]): Active; inhibition [18]: Active; Activity (Raji [19]): inactive
> 200	–	80	COc1cc(C(=O)N/N=C/c2c[nH]c(-c3cccc(C(=O)O)c3)c2)cc(OC)c1OC	–
–	> 200	–	COC(=O)c1cccc(-c2ccc(/C=N/NC(=O)c3cccnc3)o2)c1	–
–	> 200	–	N#CCC(=O)N/N=C/c1cccc(-c2ccc(C(=O)O)cc2)n1	–
105	41	95	COc1cc(C(=O)N/N=C/c2ccc(-c3cccc(C(=O)O)c3)s2)cc(OC)c1OC	–
